From ChEMBL document CHEMBL1126582, “Symmetry-based inhibitors of HIV protease. Structure-activity studies of acylated 2,4-diamino-1,5-diphenyl-3-hydroxypentane and 2,5-diamino-1,6-diphenylhexane-3,4-diol” (J Med Chem, 1993)
Values after ≈ are worked out from the molar mass of the structure shown.

Key:
[1] = Estimated solubility (buffer pH 7.4); type: ADME; conditions: read-out: S
Method in brief: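 Solubility was estimated in pH 7.4 phosphate buffer.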

[2] = In vitro for cytotoxicity in MT-4 lymphocytes in the absence of HIV infection; type: cell-based, MT4; conditions: human
Method in brief: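 Uninfected MT-4 lymphocytes were cultured with compound. CC50 is the concentration at which 50% of cells remain viable.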

[3] = system: Human immunodeficiency virus 1; test: Compound was tested in vitro for inhibition of cytopathic effect of HIV-1 3B in MT-4 lymphocytes; type: functional, organism-based
Method in brief: (§1)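 MT-4 lymphocytes were infected with HIV-1 3B at an MOI of either 0.001 or 0.032 tissue culture infective dose per cell. EC50 is the concentration preventing 50% of viral cytopathic effect, from a single triplicate assay. No effect means no activity up to 100 μM or up to the cytotoxic concentration.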

[4] = target: Human immunodeficiency virus type 1 protease (Human immunodeficiency virus 1, UniProt Q72874); test: Inhibition of purified recombinant HIV-1 protease in a fluorogenic assay
Method in brief: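 Purified recombinant HIV-1 protease, with cleavage of the fluorogenic substrate DABCYL-[…]-Pro-Ile-Val-Gln-EDANS as read-out. Value is the inhibitor concentration giving 50% inhibition of protease activity.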

[5] = system: MT4; test: Compound was tested in vitro for inhibition of cytopathic effect of HIV-1 3B in MT-4 lymphocytes; No effect; type: functional, cell-based, Homo sapiens; method in brief: as §1
[6] = Cmax in rat plasma after oral dose (10 mg/kg); type: ADME, organism-based; design: dose 10 mg/kg, route oral
Method in brief: (§2)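 Rats in groups of eight: four dosed 5 mg/kg intravenously, four 10 mg/kg orally. Dosing solutions were 5 mg/mL in 20% ethanol/5% glucose in water with 2 molar equiv HCl (1 equiv HCl or 2 equiv methanesulfonic acid for some). Terminal t1/2 from the IV arm (n = 4). Cmax was the peak plasma level after oral dosing (n = 4). Bioavailability was AUCoral/2 × AUCiv over 0-6 h.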

[7] = % bioavailability in rat after oral dose (10 mg/kg) 0 - 6 h.; type: ADME, organism-based; conditions: in vivo; method in brief: as §2
[8] = t1/2 in rats after IV dose (5 mg/kg); type: ADME, organism-based; conditions: rat, in vivo; method in brief: as §2
[9] = system: Human immunodeficiency virus 1; test: In vitro for inhibition of cytopathic effect of HIV-1 3B in MT-4 lymphocytes.; type: functional, organism-based; method in brief: as §1

Row | Structure (SMILES) | solubility [1] | CC50 [2] | EC50 [3] | IC50 [4] | EC50 [5] | Cmax [6] | bioavailability [7] | half-life [8] | EC50 [9]
1 | CC(C)[C@H](NS(=O)(=O)CCc1ccccn1)C(=O)N[C@@H](Cc1ccccc1)[C@@H](O)[C@@H](O)[C@H](Cc1ccccc1)NC(=O)[C@H](NS(=O)(=O)CCc1ccccn1)C(C)C | 26 µg/mL (≈ 31.1 µM) | > 100 µM | 2 µM | < 0.001 µM | – | – | – | – | –
2 | CC(C)[C@H](NS(=O)(=O)CCc1ccncc1)C(=O)N[C@@H](Cc1ccccc1)[C@H](O)[C@H](O)[C@H](Cc1ccccc1)NC(=O)[C@H](NS(=O)(=O)CCc1ccncc1)C(C)C | 55 µg/mL (≈ 65.7 µM) | > 100 µM | 19 µM | 0.013 µM | – | – | – | – | –
3 | CC(C)[C@H](NC(=O)OCCN1CCOCC1)C(=O)N[C@@H](Cc1ccccc1)[C@@H](O)[C@H](Cc1ccccc1)NC(=O)[C@H](NC(=O)OCc1ccccc1)C(C)C | 6.8 µg/mL (≈ 8.95 µM) | > 100 µM | 6.9 µM | 0.009 µM | – | – | – | – | –
4 | CC(C)[C@H](NC(=O)OCc1ccncc1)C(=O)N[C@@H](Cc1ccccc1)[C@@H](O)[C@H](Cc1ccccc1)NC(=O)[C@H](NC(=O)OCc1ccccc1)C(C)C | 0.8 µg/mL (≈ 1.08 µM) | > 100 µM | 10 µM | 0.007 µM | – | – | – | – | –
5 | CC(C)[C@H](NC(=O)OCCN1CCCC1)C(=O)N[C@@H](Cc1ccccc1)[C@@H](O)[C@H](Cc1ccccc1)NC(=O)[C@H](NC(=O)OCc1ccccc1)C(C)C | 19 µg/mL (≈ 25.5 µM) | 21 µM | – | 0.014 µM | Not Active | – | – | – | –
6 | CC(C)[C@H](NS(=O)(=O)CCc1ccncc1)C(=O)N[C@@H](Cc1ccccc1)[C@@H](O)[C@@H](O)[C@H](Cc1ccccc1)NC(=O)[C@H](NS(=O)(=O)CCc1ccncc1)C(C)C | 5.6 µg/mL (≈ 6.69 µM) | > 100 µM | 17 µM | 0.0057 µM | – | – | – | – | –
7 | CC(C)[C@H](NS(=O)(=O)CCc1ccccn1)C(=O)N[C@@H](Cc1ccccc1)[C@H](O)[C@H](O)[C@H](Cc1ccccc1)NC(=O)[C@H](NS(=O)(=O)CCc1ccccn1)C(C)C | 0.047 µg/mL (≈ 0.0561 µM) | > 100 µM | 1.8 µM | 0.0016 µM | – | – | – | – | –
8 | CC(C)[C@H](NC(=O)OCC1CCCN(C)C1)C(=O)N[C@@H](Cc1ccccc1)[C@@H](O)[C@H](Cc1ccccc1)NC(=O)[C@H](NC(=O)OCc1ccccc1)C(C)C (stereo partly specified) | 31 µg/mL (≈ 40.9 µM) | 17 µM | – | 0.013 µM | Not Active | – | – | – | –
9 | CC(C)[C@H](NC(=O)OCc1ccncc1)C(=O)N[C@@H](Cc1ccccc1)C(O)[C@H](Cc1ccccc1)NC(=O)[C@H](NC(=O)OCc1ccncc1)C(C)C (stereo partly specified) | 7.8 µg/mL (≈ 10.6 µM) | > 100 µM | 10 µM | 0.026 µM | – | 200 nM | 0.9% | 0.57 h | –
10 | CC(C)[C@H](NC(=O)N(C)Cc1cscn1)C(=O)N[C@@H](Cc1ccccc1)[C@H](O)[C@@H](O)[C@H](Cc1ccccc1)NC(=O)[C@H](NC(=O)N(C)Cc1csc(N)n1)C(C)C | 331 µg/mL (≈ 403 µM) | > 100 µM | 1.5 µM | < 0.001 µM | – | – | – | – | –
11 | CC(C)[C@H](NS(=O)(=O)N(C)Cc1ccccn1)C(=O)N[C@@H](Cc1ccccc1)[C@@H](O)[C@@H](O)[C@H](Cc1ccccc1)NC(=O)[C@H](NS(=O)(=O)N(C)Cc1ccccn1)C(C)C | 23 µg/mL (≈ 26.5 µM) | 52 µM | – | 0.24 µM | Not Active | – | – | – | –
12 | CC(C)[C@H](NC(=O)N1CCN(c2ccccc2)CC1)C(=O)N[C@@H](Cc1ccccc1)[C@@H](O)[C@@H](O)[C@H](Cc1ccccc1)NC(=O)[C@H](NC(=O)N1CCN(c2ccccc2)CC1)C(C)C | 1 µg/mL (≈ 1.14 µM) | 18 µM | 1.7 µM | 0.0014 µM | – | – | – | – | –
13 | CC(C)[C@H](NC(=O)N(C)Cc1csc(N)n1)C(=O)N[C@@H](Cc1ccccc1)[C@@H](O)[C@H](O)[C@H](Cc1ccccc1)NC(=O)[C@H](NC(=O)N(C)Cc1csc(N)n1)C(C)C | 184 µg/mL (≈ 220 µM) | > 100 µM | 2.3 µM | < 0.001 µM | – | – | – | – | –
14 | CC(C)[C@H](NS(=O)(=O)N(C)Cc1ccccn1)C(=O)N[C@@H](Cc1ccccc1)C(O)[C@H](Cc1ccccc1)NC(=O)[C@H](NS(=O)(=O)N(C)Cc1ccccn1)C(C)C (stereo partly specified) | 11 µg/mL (≈ 13.1 µM) | 32 µM | – | 1.3 µM | Not Active | 2100 nM | 21% | 1.4 h | –
15 | CC(C)[C@H](NS(=O)(=O)N(C)Cc1ccccn1)C(=O)N[C@@H](Cc1ccccc1)[C@H](O)[C@H](O)[C@H](Cc1ccccc1)NC(=O)[C@H](NS(=O)(=O)N(C)Cc1ccccn1)C(C)C | 40 µg/mL (≈ 46.1 µM) | 65 µM | – | 0.038 µM | – | 1160 nM | 11% | 1.5 h | 43 µM
16 | CC(C)[C@H](NS(=O)(=O)N(C)Cc1ccccn1)C(=O)N[C@@H](Cc1ccccc1)[C@@H](O)[C@H](O)[C@H](Cc1ccccc1)NC(=O)[C@H](NS(=O)(=O)N(C)Cc1ccccn1)C(C)C | 30 µg/mL (≈ 34.6 µM) | 56 µM | – | 0.071 µM | Not Active | – | – | – | –
17 | CC(C)[C@H](NC(=O)N1CCN(Cc2ccccc2)CC1)C(=O)N[C@@H](Cc1ccccc1)[C@H](O)[C@H](O)[C@H](Cc1ccccc1)NC(=O)[C@H](NC(=O)N1CCN(Cc2ccccc2)CC1)C(C)C | 1.7 µg/mL (≈ 1.88 µM) | > 100 µM | 9.4 µM | 0.009 µM | – | – | – | – | –
18 | CC(C)[C@H](NC(=O)OCCN1CCOCC1)C(=O)N[C@@H](Cc1ccccc1)[C@@H](O)[C@@H](O)[C@H](Cc1ccccc1)NC(=O)[C@H](NC(=O)OCCN1CCOCC1)C(C)C | 132 µg/mL (≈ 162 µM) | > 100 µM | 14 µM | 0.02 µM | – | – | – | – | –
19 | CC(C)[C@H](NC(=O)N1CCN(C)CC1)C(=O)N[C@@H](Cc1ccccc1)[C@@H](O)[C@H](Cc1ccccc1)NC(=O)[C@H](NC(=O)OCc1ccccc1)C(C)C | 141 µg/mL (≈ 193 µM) | 55 µM | – | 0.028 µM | Not Active | 250 nM | 13% | 1.1 h | –
20 | CC(C)[C@H](NC(=O)C1Cc2ccccc2CN1)C(=O)N[C@@H](Cc1ccccc1)C(O)[C@H](Cc1ccccc1)NC(=O)[C@H](NC(=O)C1Cc2ccccc2CN1)C(C)C (stereo partly specified) | – | 6.4 µM | – | 0.0071 µM | Not Active | – | – | – | –
